Where “and” joins values, the source holds several entries; their conditions need not be identical. Equal entries are not always repeated.
System: U2OS
Experiment: Multiplex assay against U2OS
Type: toxicity, cell-based
Conditions: human
Method in brief: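 Hoechst33342, BioTracker Green Microtubule Cytoskeleton Dye, MitoTracker Red and Annexin V Alexa Fluor 680 were added to live cells at seeding, and imaging on a CQ1 microscope at 37°C and 5% CO2 followed compound addition. Gating by CellPathfinder machine learning separated cells into Hoechst high-intensity objects or normal cells, then normal cells into healthy, pyknosed or fragmented nuclei, then pyknosed cells into mitotic or apoptotic. Per cents of healthy-nucleus cells are reported for the tubulin, mitochondrial-mass and membrane-permeability phenotypes.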

[1] = 12 h, 1 µM, compound concentration 1 uM, replicate 1
[2] = 12 h, 1 µM, compound concentration 1 uM, replicate 2
[3] = 12 h, 10 µM, compound concentration 10 uM, replicate 1
[4] = 12 h, 10 µM, compound concentration 10 uM, replicate 2
[5] = 24 h, 1 µM, compound concentration 1 uM, replicate 1
[6] = 24 h, 1 µM, compound concentration 1 uM, replicate 2
[7] = 24 h, 10 µM, compound concentration 10 uM, replicate 1
[8] = 24 h, 10 µM, compound concentration 10 uM, replicate 2
[9] = 48 h, 1 µM, compound concentration 1 uM, replicate 1
[10] = 48 h, 1 µM, compound concentration 1 uM, replicate 2
[11] = 48 h, 10 µM, compound concentration 10 uM, replicate 1
[12] = 48 h, 10 µM, compound concentration 10 uM, replicate 2

Nc1c(C(=O)NCc2ccc(C(=O)NCCCC3CCCCC3)cc2)cnn1-c1ccccc1 [SR-318]
Population Apoptotic (%) [1]: 42% and 23% and 30% | Population Fragmented Nuclei (%) [1]: 5% and 10% and 6% | Population Healthy Nuclei (%) [1]: 85% and 78% and 81% | Population Hoechst High Intensity Objects (%) [1]: 3% | Population Membrane Permeable-Phenotype (%) [1]: 4% and 3% | Population Mitochondria Different-Phenotype (%) [1]: 9% and 6% | Population Mitotic Cells (%) [1]: 57% and 76% and 69% | Population Normal (%) [1]: 96% | Population Pyknosed Nuclei (%) [1]: 9% and 10% and 12% | Population Tubulin-Different-Phenotype (%) [1]: 52% and 44% | Total Cell Count [1]: 171 and 322 and 200 | Population Fragmented Nuclei (%) [2]: 9% and 3% | Population Healthy Nuclei (%) [2]: 83% and 75% and 91% | Population Membrane Permeable-Phenotype (%) [2]: 6% and 5% | Population Mitochondria Different-Phenotype (%) [2]: 8% | Population Mitotic Cells (%) [2]: 50% and 87% and 100% | Population Normal (%) [2]: 95% and 73% | Population Tubulin-Different-Phenotype (%) [2]: 19% and 25% and 11% | Total Cell Count [2]: 63 and 91 and 118 | Population Apoptotic (%) [3]: 61% and 58% and 42% | Population Fragmented Nuclei (%) [3]: 6% and 14% and 11% | Population Healthy Nuclei (%) [3]: 74% and 65% and 67% | Population Hoechst High Intensity Objects (%) [3]: 2% and 8% and 5% | Population Membrane Permeable-Phenotype (%) [3]: 8% and 5% and 2% | Population Mitochondria Different-Phenotype (%) [3]: 57% and 50% and 60% | Population Mitotic Cells (%) [3]: 38% and 41% and 57% | Population Normal (%) [3]: 97% and 91% and 94% | Population Pyknosed Nuclei (%) [3]: 18% and 20% and 21% | Population Tubulin-Different-Phenotype (%) [3]: 39% and 47% and 40% | Total Cell Count [3]: 186 and 329 and 402 | Population Apoptotic (%) [4]: 45% and 22% and 33% | Population Fragmented Nuclei (%) [4]: 17% and 15% and 12% | Population Healthy Nuclei (%) [4]: 69% and 58% and 72% | Population Hoechst High Intensity Objects (%) [4]: 7% and 1% and 10% | Population Membrane Permeable-Phenotype (%) [4]: 10% and 7% and 3% | Population Mitochondria Different-Phenotype (%) [4]: 55% and 51% | Population Mitotic Cells (%) [4]: 54% and 77% and 66% | Population Normal (%) [4]: 92% and 98% and 89% | Population Pyknosed Nuclei (%) [4]: 13% and 25% and 15% | Population Tubulin-Different-Phenotype (%) [4]: 50% and 56% and 67% | Total Cell Count [4]: 71 and 90 and 91 | Population Apoptotic (%) [5]: 35% and 34% and 21% | Population Fragmented Nuclei (%) [5]: 5% and 8% | Population Healthy Nuclei (%) [5]: 85% | Population Hoechst High Intensity Objects (%) [5]: 0% and 3% | Population Membrane Permeable-Phenotype (%) [5]: 1% and 4% and 2% | Population Mitochondria Different-Phenotype (%) [5]: 5% and 6% and 8% | Population Mitotic Cells (%) [5]: 64% and 65% and 78% | Population Normal (%) [5]: 99% and 96% | Population Pyknosed Nuclei (%) [5]: 9% and 10% | Population Tubulin-Different-Phenotype (%) [5]: 59% and 20% and 47% | Total Cell Count [5]: 185 and 423 and 237 | Population Apoptotic (%) [6]: 25% | Population Fragmented Nuclei (%) [6]: 6% and 3% and 4% | Population Healthy Nuclei (%) [6]: 80% and 84% and 75% | Population Membrane Permeable-Phenotype (%) [6]: 8% and 5% | Population Mitochondria Different-Phenotype (%) [6]: 13% and 12% and 7% | Population Mitotic Cells (%) [6]: 75% | Population Normal (%) [6]: 94% and 97% and 77% | Population Pyknosed Nuclei (%) [6]: 13% and 11% and 19% | Population Tubulin-Different-Phenotype (%) [6]: 22% and 14% and 23% | Total Cell Count [6]: 67 and 130 and 97 | Population Apoptotic (%) [7]: 55% and 58% and 61% | Population Fragmented Nuclei (%) [7]: 12% and 5% | Population Healthy Nuclei (%) [7]: 67% and 74% and 61% | Population Hoechst High Intensity Objects (%) [7]: 8% and 4% | Population Membrane Permeable-Phenotype (%) [7]: 4% and 2% and 0% | Population Mitochondria Different-Phenotype (%) [7]: 55% and 53% and 63% | Population Mitotic Cells (%) [7]: 44% and 41% and 38% | Population Normal (%) [7]: 91% and 95% | Population Pyknosed Nuclei (%) [7]: 19% | Population Tubulin-Different-Phenotype (%) [7]: 36% and 24% | Total Cell Count [7]: 409 and 192 and 426 | Population Apoptotic (%) [8]: 28% and 44% and 46% | Population Fragmented Nuclei (%) [8]: 13% and 17% and 14% | Population Healthy Nuclei (%) [8]: 65% and 62% and 66% | Population Hoechst High Intensity Objects (%) [8]: 1% and 7% | Population Membrane Permeable-Phenotype (%) [8]: 9% and 7% and 3% | Population Mitochondria Different-Phenotype (%) [8]: 58% and 57% and 66% | Population Mitotic Cells (%) [8]: 71% and 55% and 53% | Population Normal (%) [8]: 98% and 92% | Population Pyknosed Nuclei (%) [8]: 21% and 20% and 18% | Population Tubulin-Different-Phenotype (%) [8]: 41% and 30% and 61% | Total Cell Count [8]: 104 and 67 and 97 | Population Apoptotic (%) [9]: 44% and 47% and 55% | Population Fragmented Nuclei (%) [9]: 3% and 8% | Population Healthy Nuclei (%) [9]: 87% and 83% | Population Hoechst High Intensity Objects (%) [9]: 0% and 2% | Population Membrane Permeable-Phenotype (%) [9]: 2% and 1% | Population Mitochondria Different-Phenotype (%) [9]: 5% and 8% and 7% | Population Mitotic Cells (%) [9]: 55% and 52% and 44% | Population Normal (%) [9]: 99% and 97% | Population Pyknosed Nuclei (%) [9]: 8% and 9% and 7% | Population Tubulin-Different-Phenotype (%) [9]: 69% and 56% and 24% | Total Cell Count [9]: 247 and 369 and 658 | Population Apoptotic (%) [10]: 28% and 40% and 26% | Population Fragmented Nuclei (%) [10]: 7% and 5% and 2% | Population Healthy Nuclei (%) [10]: 86% and 84% | Population Membrane Permeable-Phenotype (%) [10]: 10% and 9% and 3% | Population Mitochondria Different-Phenotype (%) [10]: 14% and 9% | Population Mitotic Cells (%) [10]: 71% and 60% and 73% | Population Normal (%) [10]: 95% and 98% and 83% | Population Pyknosed Nuclei (%) [10]: 5% and 6% and 13% | Population Tubulin-Different-Phenotype (%) [10]: 28% and 20% and 25% | Total Cell Count [10]: 93 and 175 and 144 | Population Apoptotic (%) [11]: 70% and 73% and 60% | Population Fragmented Nuclei (%) [11]: 7% | Population Healthy Nuclei (%) [11]: 76% and 61% | Population Hoechst High Intensity Objects (%) [11]: 2% and 4% | Population Membrane Permeable-Phenotype (%) [11]: 2% and 0% | Population Mitochondria Different-Phenotype (%) [11]: 35% and 32% and 47% | Population Mitotic Cells (%) [11]: 29% and 26% and 40% | Population Normal (%) [11]: 97% and 95% | Population Pyknosed Nuclei (%) [11]: 16% and 23% and 22% | Population Tubulin-Different-Phenotype (%) [11]: 17% and 9% and 25% | Total Cell Count [11]: 234 and 596 and 634 | Population Apoptotic (%) [12]: 35% and 38% and 33% | Population Fragmented Nuclei (%) [12]: 15% and 14% and 12% | Population Healthy Nuclei (%) [12]: 68% and 60% | Population Hoechst High Intensity Objects (%) [12]: 7% and 3% | Population Membrane Permeable-Phenotype (%) [12]: 6% and 18% and 17% | Population Mitochondria Different-Phenotype (%) [12]: 52% and 40% and 44% | Population Mitotic Cells (%) [12]: 64% and 61% and 66% | Population Normal (%) [12]: 92% and 96% | Population Pyknosed Nuclei (%) [12]: 15% and 17% and 28% | Population Tubulin-Different-Phenotype (%) [12]: 32% and 26% and 31% | Total Cell Count [12]: 113 and 78 and 158
